ChEMBL document CHEMBL1141713, “Bisphosphonate inhibitors of ATP-mediated HIV-1 reverse transcriptase catalyzed excision of chain-terminating 3'-azido, 3'-deoxythymidine: a QSAR investigation” (Bioorg Med Chem, 2008)
Activity calls are given as the source filed them. No cut-off for these calls is given here.

Tests used:
[1] = Toxicity against human SF268 cells assessed as growth inhibition by broth microdilution method; assay type: cell-based, SF-268
How it was run: (§1)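 Cells grown in RPMI-1640 with 2mM L-glutamine and 10% FBS at 37°C, 5% CO₂. Seeded at 5,000 cells/well and exposed to compounds in half-log serial dilution, 316μM–10nM (100μM–10nM when the DMSO stock was used), for 4 days. Read-out by MTT, absorbance at 600nm. IC₅₀ fitted to a rectangular hyperbola with Imax fixed at 100%.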

[2] = Toxicity against human MCF7 cells assessed as growth inhibition by broth microdilution method; assay type: cell-based; how it was run: as §1
[3] = Toxicity against human NCI-H460 cells assessed as growth inhibition by broth microdilution method; assay type: cell-based; how it was run: as §1
[4] = Inhibition of the ATP-mediated HIV1 reverse transcriptase D67N/K70R/T215F/K219Q mutant catalyzed 3'-azido, 3'-deoxythymidine excision from AZT-terminated DNA primers; parameters: species or system Human immunodeficiency virus 1
How it was run: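 TAM-RT incubated with 5′-³²P-labeled 57/19 heteropolymeric DNA T/P whose 20 nt primer was chain-terminated with AZTMP (RT:T/P 4:1), in 50 mM Tris-HCl pH 8.0, 50 mM KCl, with or without varying bisphosphonate. Started with 10 mM MgCl₂ + 3.0 mM ATP, inorganic pyrophosphatase included. Timed aliquots quenched in formamide/EDTA dye. 20 nt and 19 nt excision product resolved on denaturing gel, quantified by phosphorimaging; IC₅₀.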

[5] = test system: Human immunodeficiency virus 1; assay: Inhibition of the ATP-mediated HIV1 reverse transcriptase D67N/K70R/T215F/K219Q mutant catalyzed DNA synthesis

| Compound | IC50 [1] [µM] | IC50 [2] [µM] | IC50 [3] [µM] | IC50 [4] [µM] | pIC50 [4] | Activity [5] |
| --- | --- | --- | --- | --- | --- | --- |
| Cc1ccc(NC(P(=O)(O)O)P(=O)(O)O)cc1-c1ccccc1 | 297 | 296 | 301 | 5 | 5.3 | inactive |
| COc1ccc(-c2ccc(CC(O)(P(=O)(O)O)P(=O)(O)O)cc2)cc1 | – | – | – | 5.2 | 5.3 | inactive |
| O=P(O)(O)C(O)(Cc1ccccc1)P(=O)(O)O | – | – | – | 302 | 3.5 | – |
| COCc1cccc(NC(P(=O)(O)O)P(=O)(O)O)c1 | > 300 | > 300 | > 300 | 9.5 | 5 | inactive |
| O=P(O)(O)C(Nc1cccc(-c2ccc(F)cc2F)c1)P(=O)(O)O | > 300 | > 300 | > 300 | 3.9 | 5.4 | inactive |
| COc1ccc(-c2cccc(CC(O)(P(=O)(O)O)P(=O)(O)O)c2)cc1 | 139 | 128 | 118 | 2.4 | 5.6 | inactive |
| O=P(O)(O)C(Nc1cccc(-c2ccc(F)c(F)c2)c1)P(=O)(O)O | > 300 | > 300 | > 300 | 2.1 | 5.7 | inactive |
| O=P(O)(O)C(O)(Cc1cccc(-c2ccc(F)c(F)c2)c1)P(=O)(O)O | 236 | 225 | 253 | 1 | 6 | inactive |
| O=P(O)(O)C(O)(Cc1cccc(Oc2ccccc2)c1)P(=O)(O)O | 176 | 188 | 212 | 3.3 | 5.5 | inactive |
| Nc1ccccc1CC(O)(P(=O)(O)O)P(=O)(O)O | 186 | 205 | 187 | 38 | 4.4 | inactive |
| O=P(O)(O)C(O)(Cc1ccc(Cl)c(Cl)c1)P(=O)(O)O | 208 | 213 | 241 | 0.5 | 6.3 | inactive |
| CCCCCCCCCC(O)(P(=O)(O)O)P(=O)(O)O | – | – | – | 302 | 3.5 | – |
| O=P(O)(O)C(Nc1cccc(-c2cc(F)cc(F)c2)c1)P(=O)(O)O | > 100 | > 100 | > 100 | 2.2 | 5.7 | inactive |
| CN(C)c1ccccc1CC(O)(P(=O)(O)O)P(=O)(O)O | > 300 | > 300 | > 300 | 51.3 | 4.3 | inactive |
| O=P(O)(O)C(O)(Cc1ccc(-c2ccc(Cl)cc2)cc1)P(=O)(O)O | > 100 | > 100 | > 100 | 3.9 | 5.4 | inactive |
| O=P(O)(O)C(CNc1cccc(-c2ccccc2)c1)P(=O)(O)O | > 300 | > 300 | > 300 | 11.2 | 5 | inactive |
| O=P(O)(O)C(O)(C[n+]1ccccc1)P(=O)(O)O | – | – | – | 302 | 3.5 | – |
| CCCCCCCCC(O)(P(=O)(O)O)P(=O)(O)O | – | – | – | 302 | 3.5 | – |

| Compound | IC50 [1] [µM] | IC50 [2] [µM] | IC50 [3] [µM] | IC50 [4] [µM] | pIC50 [4] | Activity [5] |
| --- | --- | --- | --- | --- | --- | --- |
| O=P(O)(O)C(O)(Cc1cccc(-c2cc(F)ccc2F)c1)P(=O)(O)O | 122 | 165 | 141 | 1.5 | 5.8 | inactive |
| CCCCCCCc1ccc(NC(P(=O)(O)O)P(=O)(O)O)cc1 | – | – | – | 302 | 3.5 | – |
| O=P(O)(O)C(O)(Cc1cccc(-c2ccc(F)cc2)c1)P(=O)(O)O | 224 | 173 | 175 | 1.9 | 5.7 | inactive |
| O=P(O)(O)C(Nc1cccc(Br)c1)P(=O)(O)O | > 300 | > 300 | > 300 | 1 | 6 | inactive |
| NCCCCCC(O)(P(=O)(O)O)P(=O)(O)O [NERIDRONIC ACID] | – | – | – | 302 | 3.5 | – |
| CCCCCCCCCCCC(O)(P(=O)(O)O)P(=O)(O)O | – | – | – | 302 | 3.5 | – |
| CN(CCCc1ccccc1)CCC(O)(P(=O)(O)O)P(=O)(O)O | – | – | – | 302 | 3.5 | – |
| O=P(O)(O)C(Nc1cccc(CO)c1)P(=O)(O)O | > 300 | > 300 | > 300 | 7.9 | 5.1 | inactive |
| COc1cccc(CC(O)(P(=O)(O)O)P(=O)(O)O)c1 | > 300 | > 300 | > 300 | 5.4 | 5.3 | inactive |
| O=P(O)(O)C(CNc1ccc(-c2ccccc2)cc1)P(=O)(O)O | 95 | 84 | 95 | 4.6 | 5.3 | inactive |
| O=P(O)(O)C(O)(Cc1cccc2ccccc12)P(=O)(O)O | 225 | 259 | 248 | 1.3 | 5.9 | inactive |
| O=P(O)(O)C(Nc1cccc(-c2ccccc2)c1)P(=O)(O)O | 269 | 289 | 253 | 3.2 | 5.5 | inactive |
| O=P(O)(O)C(Nc1ccc(Cc2ccccc2)cc1)P(=O)(O)O | > 100 | > 100 | > 100 | 3.5 | 5.5 | inactive |
| O=P(O)(O)C(O)(Cc1ccc(-c2ccc(F)cc2)cc1)P(=O)(O)O | > 300 | > 300 | > 300 | 2.9 | 5.5 | inactive |
| CCCCCCc1ccc(NC(P(=O)(O)O)P(=O)(O)O)cc1 | – | – | – | 302 | 3.5 | – |
| O=P(O)(O)C(Nc1ccc(-c2ccccc2)cc1)P(=O)(O)O | – | – | – | 302 | 3.5 | – |
| O=P(O)(O)C(O)(Cc1cccc(-c2ccc(Cl)cc2)c1)P(=O)(O)O | 48 | 41 | 39 | 0.9 | 6.1 | inactive |
